MrgX1 agonist = human MrgX1 receptor agonism, primary screen. AID 588627. 310,000 tested, 0.44% active. B-score at 10 µM. MrgX1-HEK293 cells, Fluo-4 calcium fluorescence, agonist mode; hits give high values;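 active means calcium response B-score plate-corrected fluorescence ratio at least 3 library SD, with starting fluorescence B-score inside 5 SD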
Target sequence (Q96LB2 whole entry, looked up): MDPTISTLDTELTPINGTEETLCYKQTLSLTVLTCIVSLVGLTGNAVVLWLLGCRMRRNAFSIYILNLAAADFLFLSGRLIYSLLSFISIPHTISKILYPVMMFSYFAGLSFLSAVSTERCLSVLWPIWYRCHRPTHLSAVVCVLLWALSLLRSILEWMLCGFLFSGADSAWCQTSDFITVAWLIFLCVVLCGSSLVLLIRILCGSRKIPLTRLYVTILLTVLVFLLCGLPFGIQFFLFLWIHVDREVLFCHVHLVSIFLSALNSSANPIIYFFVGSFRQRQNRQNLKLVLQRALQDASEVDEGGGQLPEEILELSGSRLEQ
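Assay system: MrgX1-expressing HEK293 cells / Amount: fifteen thousand cells per well / Doses: test compound in the initial addition of three / Timing: cells plated overnight, dye loaded 0.5 h 37 °C, 0.5 h room temperature / Technique: kinetic calcium dye fluorescence, Fluo-4 NW / Control set: positive and negative controls per plate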
RGS4 act = potentiators or activators of RGS4; 310,000 tested, 0.92% active; B-score at 10 µM; HEK293 M3R/inducible RGS4, carbachol calcium flux Fluo4; hits give low values;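 active means B-score of the integrated calcium signal more than 4 SD below the library mean, with starting fluorescence not abnormally high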;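 further: negative B-score means reduced calcium response which marks RGS4 activation or potentiation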
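Assay system: HEK293 FlpIn-TREx cells, stable M3R, doxycycline-inducible RGS4 / Probe or stimulus: carbachol, ECmax concentration / Times: overnight RGS4 induction, 30 min dye load 37 °C, 20 min compound RT / Signal: kinetic calcium fluorescence imaging with Fluo4-AM dye, 2 µM / Measure: Agonist-evoked peak-minus-minimum fluorescence over baseline, integrated ratio, B score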
MrgX1 allo act = human MrgX1 positive allosteric modulation, primary screen | B-score at 10 µM | Q96LB2 | MrgX1-HEK293, Fluo-4 calcium flux, FDSS; hits give high values | 310,000 tested, 0.63% active;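 active means plate-corrected calcium response at least 3 library SD above typical, normal starting fluorescence, not activating the receptor alone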;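 further: compound read alongside a low EC10 to EC30 dose of BAM8-22 agonist; peak minus trough fluorescence over baseline measured at the second addition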
RGS4 block = human RGS4 inhibition | HEK293 M3R/RGS4 inducible, Fluo-4 calcium flux; hits give high values; triggered by carbachol at its EC20 | 310,000 tested, 0.45% active | B-score at 10 µM | AID 463165;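 active means B-score, a plate-corrected calcium signal, over three deviations above library mean, with baseline fluorescence within five deviations of library mean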;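 further: RGS4 expression induced by doxycycline in cells with stable M3 receptor; B-score is computed from the integrated fluorescence ratio over baseline after carbachol; higher B-score means a larger calcium signal and so more RGS4 inhibition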
Target sequence (P49798 whole entry, looked up): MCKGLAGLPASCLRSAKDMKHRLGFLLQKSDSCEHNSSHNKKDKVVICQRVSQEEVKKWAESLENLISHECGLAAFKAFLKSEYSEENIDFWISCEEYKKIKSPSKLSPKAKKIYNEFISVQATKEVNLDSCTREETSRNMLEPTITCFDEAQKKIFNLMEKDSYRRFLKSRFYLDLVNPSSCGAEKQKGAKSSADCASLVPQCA
MrgX1 antagonist = antagonists of human MrgX1 receptor; Q96LB2; MRGX1-HEK293 calcium flux, Fluo-4, BAM8-22 antagonism; hits give low values; B-score at 10 µM; 310,000 tested, 1.3% active; AID 588676;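 active means calcium-response B-score plate-corrected more than 3 library SD below zero, starting fluorescence within 5 deviations, no agonist response on first addition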;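 further: peak minus trough fluorescence over baseline after final BAM8-22 challenge near maximal dose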
RGS4 act valid = RGS4 activation, validation assay; HEK293 M3R/RGS4 inducible, carbachol calcium flux Fluo4; shares compounds with RGS4 act; 1,100 tested, 89% active; inhibition, % at 10 µM;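 active means inhibition above 3 SD of the buffer control wells, cut at about 41% in these data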;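 further: signal is the integrated peak-minus-minimum Fluo4 fluorescence over baseline ratio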
M3R Ca counter = RGS4 activator counter-screen hit in non-induced cells. inhibition, % at 10 µM. AID 602283. HEK293 M3R non-induced RGS4, Fluo4 calcium flux; after carbachol challenge at its EC90. shares compounds with RGS4 act. 1,100 tested, 82% active;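 active means inhibition exceeding 3 SD of buffer-only control wells, cut at about 26% in these data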;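 further: percent drop in integrated peak-minus-baseline over baseline Fluo4 ratio after carbachol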
* hit, by the source's call; i = inactive; / = not tested or not shown. Only some compounds are listed: those with a hit (about 3.5% of all), similar ones and a draw of the others.

SMILES	MrgX1 agonist	RGS4 act	MrgX1 allo act	RGS4 block	MrgX1 antagonist	RGS4 act valid	M3R Ca counter
COc1ccc(S(=O)(=O)N2CCCC(C(=O)NC3CC3)C2)cc1OC (configuration not stated)	i	i	i	i	i	/	/
CCCCCCCOC(=O)C1=C(C)Nc2ncnn2C1c1cccs1 (configuration not stated)	i	i	i	i	i	/	/
O=C(O)CNC(=O)C(c1ccccc1)c1ccccc1	i	i	i	i	i	/	/
Cc1ccc(CCC(=O)NCc2ccccc2)o1	i	-7.77*	i	i	i	0.0	0.0
Cc1ccnc(Nc2nc(-c3ccc(F)cc3)cs2)c1	i	-8.75*	i	i	i	91.5*	74.3*
Cc1ccc(C)c(-n2c3nc(=O)n(C)c(=O)c-3cc3ccccc32)c1	i	-11.6*	i	i	i	0.0	0.0
CC(=O)Nc1c2c3c(cccc3n(C)c1=O)C(=O)c1ccccc1-2	i	-8.62*	i	i	i	53.0*	0.0
CCc1ccc(OCC(=O)N2CCN=C2c2ccccc2)cc1	i	-8.56*	i	i	i	0.0	0.0
CCCCCCOc1ccc(-c2ccc(C#N)cn2)cc1	i	-7.93*	i	i	i	71.0*	83.8*
CC(=O)Nc1ccc(S(=O)(=O)N(C)CC(=O)OCC(=O)N(C)c2ccccc2)cc1	i	i	i	i	i	/	/
C=CCc1cc2c(oc(=O)c3ccccc32)c(C)c1O	i	-8.98*	i	i	i	49.0*	83.8*
CCN(CC)S(=O)(=O)c1ccc(N2CCc3ccccc3C2)nc1	i	-10.3*	i	i	i	60.0*	83.8*
CCCCNc1c(-c2ccc(-c3cccc(Cl)c3)cc2)nc2ccccn12	i	i	i	i	i	/	/
O=C(NC1(O)C(=O)c2ccccc2C1=O)c1ccc(C(F)(F)F)cc1	i	-7.64*	i	i	i	0.0	0.0
O=C(CN1CCN(Cc2ccccc2Cl)C1=O)NC1CCCCCCC1	i	i	i	i	i	/	/
CC1=C(C(=O)OC(C)(C)C)C(c2ccc3ccccc3c2)NC(=O)N1C (configuration not stated)	i	-8.02*	i	i	i	93.5*	81.3*
CC(C)Cn1c(=O)c(C(=O)Nc2cnccn2)c(O)c2ccccc21	i	i	i	i	i	/	/
CCOc1ccc(CCNC(=O)COC(=O)c2nc(Cl)ccc2Cl)cc1OCC	i	i	i	i	i	/	/
COc1ccccc1NC(=O)c1ccccc1Oc1ccccc1	i	-9.19*	i	i	-5.94*	86.0*	50.3*
COc1ccc(/C=C2\C(=O)ON=C2c2ccccc2)cc1	i	i	i	i	i	/	/
CSc1ccc2c(c1)C(N1CCN(C)CC1)Cc1ccc(F)cc1S2 (configuration not stated)	i	-11.5*	i	i	i	94.0*	89.8*
O=C(NCc1ccccc1Cl)/C(=C\c1cccnc1)NC(=O)c1ccccc1	i	i	i	i	i	/	/
CCOC(=O)c1ccc(OCCOc2cccc(C)c2)cc1	i	i	i	i	i	/	/
C[C@H]1O[C@H](O[C@H]2[C@H](O[C@@H]3CC[C@@]4(C)C(CC[C@]5(C)C4CC=C4[C@@H]6CC(C)(C)CC[C@]6(C(=O)O[C@@H]6O[C@H](CO)[C@@H](O)[C@H](O)[C@H]6O)CC[C@]45C)C3(C)C)O[C@H](C(=O)O)[C@@H](O)[C@@H]2O)[C@@H](O)[C@@H](O)[C@@H]1O (some centres not stated)	i	/	i	/	i	/	/
Cc1ccc2nc(N3CCN(c4cccc(C)c4C)CC3)c3nnnn3c2c1	i	i	i	i	i	/	/
SMILES	MrgX1 agonist	RGS4 act	MrgX1 allo act	RGS4 block	MrgX1 antagonist	RGS4 act valid	M3R Ca counter
COc1ccc(NC(=S)N(CCCN2CCCC2)Cc2ccco2)cc1	i	i	i	i	i	/	/
Nc1nonc1-c1nc2ccccc2n1CC(=O)O	i	i	i	i	i	/	/
CC1=CC(=O)C=C(C)C1=NOS(=O)(=O)c1ccccc1	/	i	/	i	/	/	/
COc1ccc(C(=O)Nc2ccccc2C(=O)O)cc1Cl	i	i	i	i	i	/	/
O=C(NCC1CCCO1)c1csc2c1CCCCC2 (configuration not stated)	i	-9.13*	i	i	i	0.0	0.0
COc1ccc(OCc2nc(-c3ccc(F)c(F)c3)cs2)cc1	i	i	i	i	i	/	/
CCOc1ccc(NC(=O)Cc2ccc(NC3=NC4CS(=O)(=O)CC4S3)cc2)cc1 (configuration not stated)	i	i	i	i	i	/	/
CSCC[C@H](NC(=O)OC(C)(C)C)C(=O)N/N=C/c1ccc2nccnc2c1	i	-12.2*	i	i	i	0.0	0.0
O=S(=O)(Nc1nc2ccccc2[nH]1)c1ccccc1	i	-8.16*	i	i	i	91.0*	38.8*
O=C(CCC1CCCN(Cc2cccc3c2OCO3)C1)NCc1ccc(F)c(F)c1 (configuration not stated)	i	-9.43*	i	i	i	50.5*	32.8*
CCN(CC)CCNC(=O)C1c2cc(OC)c(OC)cc2C(=O)N(C)C1c1cccs1 (configuration not stated)	i	i	i	i	i	/	/
Cc1[nH]c(C)c(S(=O)(=O)NCc2ccc(Cl)cc2)c1C(=O)N1CCCC1	i	i	i	i	i	/	/
COc1ccc(N(C(=O)Nc2ccc(Cl)cc2)C2=NCCC2)cc1	i	-10.2*	i	i	i	78.5*	37.8*
C=CCn1c(SCC(=O)c2cccs2)nc2sc(C)c(C)c2c1=O	i	-9.43*	i	i	i	91.5*	38.3*
COc1cc2c(cc1Cl)/C(=C\CCN(C)C)c1ccccc1S2	i	-9.67*	i	i	i	92.0*	67.3*
